These results are taken from ChEMBL document CHEMBL1177636, “Optimization of isochromanone based urotensin II receptor agonists” (Bioorg Med Chem, 2010).

Activity calls are given as the source filed them. No cut-off for these calls is given here.

The target of one experiment is T1, Urotensin-2 receptor (Homo sapiens, UniProt Q9UKP6).
T1 sequence (Q9UKP6 whole entry): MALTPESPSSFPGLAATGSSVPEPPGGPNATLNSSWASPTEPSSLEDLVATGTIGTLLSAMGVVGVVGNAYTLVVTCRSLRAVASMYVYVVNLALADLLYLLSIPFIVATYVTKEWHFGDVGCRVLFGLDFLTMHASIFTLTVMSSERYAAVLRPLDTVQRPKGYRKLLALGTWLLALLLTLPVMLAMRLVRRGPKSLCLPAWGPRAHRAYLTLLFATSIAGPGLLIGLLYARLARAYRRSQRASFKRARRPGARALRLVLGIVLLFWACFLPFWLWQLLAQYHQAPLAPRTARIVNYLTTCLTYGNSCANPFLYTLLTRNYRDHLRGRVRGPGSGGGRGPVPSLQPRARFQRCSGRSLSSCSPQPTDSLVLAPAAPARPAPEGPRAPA
The experiment in a line: (§1) Agonist activity against human urotensin 2 receptor expressed in […] cells assessed as beta-galactosidase activity after 5 days by R-SAT assay. In kind it is functional, cell-based. The gist of the method:
(§2)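 R-SAT in NIH-3T3 cells grown to 80% confluence in DMEM with 10% bovine calf serum, then transfected for 18 h with human UII receptor plus a β-galactosidase marker. Cells were frozen and thawed into DMEM with 0.4% calf serum and 30% UltraCulture, then incubated with compound for 5 days in 5% CO₂. Reporter read at 420 nm. Eight doses in triplicate, 2–5 EC₅₀ determinations, reported as mean ± SD; efficacy normalized to UII = 100%.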
`COc1ccc2c(c1)CC(CCN(C)C)(c1ccc(Cl)cc1)OC2=O` (stereo unspecified): the EC50 was 0.955 µM.

Take `C=CCN(C)CCC1(c2ccc(Cl)cc2)Cc2ccccc2C(=O)O1` (stereo unspecified): the EC50 was 4.17 µM.

Regarding `C[N+](C)(C)CCC1(c2ccc(Cl)cc2)Cc2ccccc2C(=O)O1` (stereo unspecified), the EC50 was 3.8 µM.

In the case of `COc1cccc2c1CC(CCN(C)C)(c1ccc(Cl)cc1)N(C)C2=O` (stereo unspecified), the EC50 is 1.17 µM.

Consider `CN(C)CCC1(c2ccc(Br)cc2)Cc2ccccc2C(=O)O1` (stereo unspecified), for which the EC50 was 0.933 µM.

Take `COc1cc(OC)cc(C2(CCN(C)C)Cc3cc(C)c(C)cc3C(=O)O2)c1` (stereo unspecified): the EC50 was 5.25 µM.

With `CN(C)CCC1(c2ccc(Cl)cc2)Cc2ccc3ccccc3c2C(=O)O1` (stereo unspecified), the EC50 was 1.15 µM.

For the molecule `Cc1cc2c(cc1C)C(=O)OC(CCN(C)C)(c1ccc(Cl)c(Cl)c1)C2` (stereo unspecified), the EC50 was 0.0513 µM.

On to `CN(C)CCC1(c2cccc(-c3ccccc3)c2)Cc2ccccc2C(=O)O1` (stereo unspecified), for which the EC50 was 1.41 µM.

Regarding `Cc1cc2c(cc1C)CC(CCN(C)C)(c1ccc3ccccc3c1)OC2` (stereo unspecified), the EC50 is 0.263 µM.

As for `CN(C)CCC1(c2ccc(Oc3ccccc3)cc2)Cc2ccccc2C(=O)O1` (stereo unspecified), the EC50 is 1.15 µM.

With `Cc1cc2c(cc1C)CC(CCN(C)C)(c1ccc(Cl)cc1)OC2` (stereo unspecified), the EC50 was 0.692 µM.

For the molecule `Cc1cc2c(cc1C)C(=O)OC(CCN(C)C)(c1ccc3ccccc3c1)C2` (stereo unspecified), the EC50 was 0.148 µM.

As for `CC(C)N1C(=O)c2ccccc2CC1(CCN(C)C)c1ccc(Cl)cc1` (stereo unspecified), the EC50 was 2.24 µM.

For `C=CCN(CC=C)c1cccc(C2(CCN(C)C)Cc3ccccc3C(=O)O2)c1` (stereo unspecified), the EC50 was 2.4 µM.

Take `CNCCC1(c2ccc(Cl)cc2)Cc2ccccc2C(=O)O1` (stereo unspecified): the concentration for a half-maximal effect (EC50) was 1.95 µM.

Regarding `CN(C)CCC1(c2ccc(Cl)cc2)Cc2ccccc2CO1` (stereo unspecified), the EC50 is 0.501 µM.

For the molecule `C=CCN(CC=C)c1ccc2c(c1)CC(CCN(C)C)(c1ccc(Cl)cc1)OC2=O` (stereo unspecified), the EC50 was 0.724 µM.

Regarding `CN(C)CCC1(c2cccc(Br)c2)Cc2ccccc2C(=O)O1` (stereo unspecified), the EC50 was 2.95 µM.

As for `CN(C)CCC1(c2ccc(Cl)cc2)Cc2ccccc2C(=O)N1C` (stereo unspecified), the EC50 is 2.29 µM.

Turning to `CN(C)CCC1(c2ccc(Cl)c(Cl)c2)Cc2ccccc2C(=O)O1` (stereo unspecified), the EC50 was 0.676 µM.

With `COc1cccc(C2(CCN(C)C)Cc3cc(C)c(C)cc3C(=O)O2)c1` (stereo unspecified), the EC50 was 2.88 µM.

In the case of `COc1ccc2c(c1C)CC(CCN(C)C)(c1ccc(Cl)cc1)OC2=O` (stereo unspecified), the EC50 was 1.74 µM.

The target in a further experiment is T2, Urotensin-2 receptor (Homo sapiens) (UniProt Q9UKP6).
T2 sequence (whole entry): T1 sequence (Q9UKP6 whole entry)
Described as §1. In kind it is functional, cell-based. The gist of the method: as §2
Regarding `CN(C)CCC1(c2ccc(C#Cc3ccccc3)cc2)Cc2ccccc2C(=O)O1` (stereo unspecified), the pEC50 result was “inactive”.

`C=CCN(CC=C)c1ccc(C2(CCN(C)C)Cc3ccccc3C(=O)O2)cc1` (stereo unspecified): the pEC50 result is “inactive”.

In the case of `CN(C)CCC1(c2ccc(Cl)cc2)Cc2cc(-c3ccccc3)ccc2C(=O)O1` (stereo unspecified), the pEC50 entry was “inactive”.

Turning to `CN(C)CCC1(c2ccc(-c3ccccc3)cc2)Cc2ccccc2C(=O)O1` (stereo unspecified), the pEC50 result was “inactive”.

In a further experiment the target is Somatostatin receptor type 1 (Homo sapiens) (UniProt P30872). In words: Agonist activity against human SST1 receptor expressed in […] cells assessed as beta-galactosidase activity at 3 uM after 5 days by R-SAT assay. Type of experiment: functional, cell-based.
Somatostatin receptor type 1 (Homo sapiens), sequence (P30872 whole entry): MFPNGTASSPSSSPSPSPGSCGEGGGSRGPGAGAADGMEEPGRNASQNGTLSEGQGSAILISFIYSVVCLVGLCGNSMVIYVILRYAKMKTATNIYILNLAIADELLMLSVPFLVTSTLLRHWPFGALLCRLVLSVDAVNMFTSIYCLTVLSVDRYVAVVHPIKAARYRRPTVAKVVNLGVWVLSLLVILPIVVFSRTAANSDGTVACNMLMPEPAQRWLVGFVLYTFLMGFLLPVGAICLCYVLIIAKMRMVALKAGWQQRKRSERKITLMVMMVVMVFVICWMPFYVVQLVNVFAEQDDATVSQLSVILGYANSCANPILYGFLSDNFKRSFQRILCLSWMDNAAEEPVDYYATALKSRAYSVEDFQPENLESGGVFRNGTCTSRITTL
`Cc1cc2c(cc1C)C(=O)OC(CCN(C)C)(c1ccc(Cl)c(Cl)c1)C2` (stereo unspecified): the outcome was inactive.

In the next experiment the target is Somatostatin receptor type 4 (Homo sapiens) (UniProt P31391). In words: Agonist activity against human SST4 receptor expressed in […] cells assessed as beta-galactosidase activity at 3 uM after 5 days by R-SAT assay. In kind it is functional, cell-based.
Somatostatin receptor type 4 (Homo sapiens), sequence (P31391 whole entry): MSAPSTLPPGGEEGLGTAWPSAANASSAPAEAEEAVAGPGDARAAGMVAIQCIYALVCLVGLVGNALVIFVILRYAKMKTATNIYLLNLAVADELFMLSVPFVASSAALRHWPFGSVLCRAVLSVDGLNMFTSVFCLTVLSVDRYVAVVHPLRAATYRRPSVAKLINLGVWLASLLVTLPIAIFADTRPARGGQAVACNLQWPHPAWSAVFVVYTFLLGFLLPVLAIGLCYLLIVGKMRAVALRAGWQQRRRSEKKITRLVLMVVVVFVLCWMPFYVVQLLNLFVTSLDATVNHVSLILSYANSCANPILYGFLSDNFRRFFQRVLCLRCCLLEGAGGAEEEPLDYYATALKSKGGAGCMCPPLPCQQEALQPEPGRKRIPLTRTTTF
As for `Cc1cc2c(cc1C)C(=O)OC(CCN(C)C)(c1ccc(Cl)c(Cl)c1)C2` (stereo unspecified), the Activity stood at 31%.

The target in another experiment is T2, Urotensin-2 receptor (Homo sapiens). The experiment in a line: Agonist activity against human urotensin 2 receptor expressed in […] cells assessed as beta-galactosidase activity after 5 days by R-SAT assay relative to Urotensin-2. Type of experiment: functional, cell-based. The gist of the method:
as §2
For the molecule `COc1ccc2c(c1)CC(CCN(C)C)(c1ccc(Cl)cc1)OC2=O` (stereo unspecified), the Efficacy is 165%.

Regarding `CN(C)CCC1(c2ccc(C#Cc3ccccc3)cc2)Cc2ccccc2C(=O)O1` (stereo unspecified), the Efficacy result is “inactive”.

Consider `C=CCN(CC=C)c1ccc(C2(CCN(C)C)Cc3ccccc3C(=O)O2)cc1` (stereo unspecified), for which the Efficacy entry was “inactive”.

With `C=CCN(C)CCC1(c2ccc(Cl)cc2)Cc2ccccc2C(=O)O1` (stereo unspecified), the Efficacy was determined as 77%.

Consider `CN(C)CCC1(c2ccc(Cl)cc2)Cc2cc(-c3ccccc3)ccc2C(=O)O1` (stereo unspecified), for which the Efficacy entry was “inactive”.

Turning to `C[N+](C)(C)CCC1(c2ccc(Cl)cc2)Cc2ccccc2C(=O)O1` (stereo unspecified), the Efficacy amounted to 118%.

As to `COc1cccc2c1CC(CCN(C)C)(c1ccc(Cl)cc1)N(C)C2=O` (stereo unspecified), the Efficacy is 151%.

On to `CN(C)CCC1(c2ccc(Br)cc2)Cc2ccccc2C(=O)O1` (stereo unspecified), for which the Efficacy worked out at 127%.

With `COc1cc(OC)cc(C2(CCN(C)C)Cc3cc(C)c(C)cc3C(=O)O2)c1` (stereo unspecified), the Efficacy was found to be 156%.

With `CN(C)CCC1(c2ccc(Cl)cc2)Cc2ccc3ccccc3c2C(=O)O1` (stereo unspecified), the Efficacy worked out at 124%.

`Cc1cc2c(cc1C)C(=O)OC(CCN(C)C)(c1ccc(Cl)c(Cl)c1)C2` (stereo unspecified): the Efficacy stood at 98%.

Consider `CN(C)CCC1(c2cccc(-c3ccccc3)c2)Cc2ccccc2C(=O)O1` (stereo unspecified), for which the Efficacy amounted to 50%.

For `Cc1cc2c(cc1C)CC(CCN(C)C)(c1ccc3ccccc3c1)OC2` (stereo unspecified), the Efficacy is 49%.

Consider `CN(C)CCC1(c2ccc(Oc3ccccc3)cc2)Cc2ccccc2C(=O)O1` (stereo unspecified), for which the Efficacy worked out at 54%.

For `Cc1cc2c(cc1C)CC(CCN(C)C)(c1ccc(Cl)cc1)OC2` (stereo unspecified), the Efficacy was 47%.

For the molecule `Cc1cc2c(cc1C)C(=O)OC(CCN(C)C)(c1ccc3ccccc3c1)C2` (stereo unspecified), the Efficacy amounted to 126%.

Take `CC(C)N1C(=O)c2ccccc2CC1(CCN(C)C)c1ccc(Cl)cc1` (stereo unspecified): the Efficacy came to 145%.

`C=CCN(CC=C)c1cccc(C2(CCN(C)C)Cc3ccccc3C(=O)O2)c1` (stereo unspecified): the Efficacy amounted to 55%.

On to `CNCCC1(c2ccc(Cl)cc2)Cc2ccccc2C(=O)O1` (stereo unspecified), for which the Efficacy came to 46%.

With `CN(C)CCC1(c2ccc(Cl)cc2)Cc2ccccc2CO1` (stereo unspecified), the Efficacy amounted to 110%.

As for `C=CCN(CC=C)c1ccc2c(c1)CC(CCN(C)C)(c1ccc(Cl)cc1)OC2=O` (stereo unspecified), the Efficacy came to 132%.

On to `CN(C)CCC1(c2cccc(Br)c2)Cc2ccccc2C(=O)O1` (stereo unspecified), for which the Efficacy stood at 68%.

Regarding `CN(C)CCC1(c2ccc(Cl)cc2)Cc2ccccc2C(=O)N1C` (stereo unspecified), the Efficacy stood at 152%.

On to `CN(C)CCC1(c2ccc(Cl)c(Cl)c2)Cc2ccccc2C(=O)O1` (stereo unspecified), for which the Efficacy amounted to 172%.

`COc1cccc(C2(CCN(C)C)Cc3cc(C)c(C)cc3C(=O)O2)c1` (stereo unspecified): the Efficacy was 149%.

On to `CN(C)CCC1(c2ccc(-c3ccccc3)cc2)Cc2ccccc2C(=O)O1` (stereo unspecified), for which the Efficacy result is “inactive”.

For the molecule `COc1ccc2c(c1C)CC(CCN(C)C)(c1ccc(Cl)cc1)OC2=O` (stereo unspecified), the Efficacy amounted to 118%.

For orientation: EC50 means the midpoint of the concentration-response curve.
